# Legend:
# [1] = system: Bacteroides caccae; experiment: Antimicrobial activity against Bacteroides caccae assessed as percent resistant isolates after 48 hrs by agar dilution method; format: functional
# Outline: (§1)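 CLSI agar dilution on recent Korean clinical anaerobe isolates. Inoculum 10^5 CFU per spot by replicator. Plates incubated in an anaerobic chamber at 37°C for 48 h. For piperacillin plus tazobactam, tazobactam was held constant at 4 μg/ml. Resistance and susceptibility rates derived from MICs.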
# [2] = system: Finegoldia magna; experiment: Antimicrobial activity against Finegoldia magna after 48 hrs by agar dilution method; format: functional
# Outline: (§2)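 CLSI agar dilution (M11-A7); inoculum 10^5 CFU applied by replicator; plates incubated anaerobically 48 h at 37°C. For piperacillin-tazobactam, tazobactam held constant at 4 μg/ml.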
# [3] = system: Bacteroides ovatus; experiment: Antimicrobial activity against Bacteroides ovatus assessed as percent susceptible isolates after 48 hrs by agar dilution method; format: functional
# [4] = system: Fusobacterium nucleatum; experiment: Antimicrobial activity against Fusobacterium nucleatum after 48 hrs by agar dilution method; format: functional; outline: as §2
# [5] = system: Parabacteroides distasonis; experiment: Antimicrobial activity against Bacteroides distasonis after 48 hrs by agar dilution method; format: functional
# Outline: (§3)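 MICs on clinical anaerobe isolates by the CLSI agar dilution method. Inoculum of 10^5 CFU applied with a Steers replicator. Plates incubated 48 h at 37°C in an anaerobic chamber.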
# [6] = system: Schaalia odontolytica; experiment: Antimicrobial activity against Actinomyces odontolyticus assessed as percent susceptible isolates after 48 hrs by agar dilution method; format: functional
# [7] = system: Bacteroides caccae; experiment: Antimicrobial activity against Bacteroides caccae assessed as percent susceptible isolates after 48 hrs by agar dilution method; format: functional
# [8] = system: Porphyromonas asaccharolytica; experiment: Antimicrobial activity against Porphyromonas asaccharolytica after 48 hrs by agar dilution method; format: functional; outline: as §2
# [9] = system: Eggerthella lenta; experiment: Antimicrobial activity against Eubacterium lentum assessed as percent resistant isolates after 48 hrs by agar dilution method; format: functional; outline: as §1
# [10] = system: Bifidobacterium adolescentis; experiment: Antimicrobial activity against Bifidobacterium adolescentis assessed as percent resistant isolates after 48 hrs by agar dilution method; format: functional; outline: as §1
# [11] = system: Actinomyces israelii; experiment: Antimicrobial activity against Actinomyces israelii after 48 hrs by agar dilution method; format: functional; outline: as §3
# [12] = system: Finegoldia magna; experiment: Antimicrobial activity against Finegoldia magna assessed as percent resistant isolates after 48 hrs by agar dilution method; format: functional; outline: as §1
# [13] = system: Bacteroides fragilis; experiment: Antimicrobial activity against Bacteroides fragilis after 48 hrs by agar dilution method; format: functional; outline: as §3
# [14] = system: Anaerococcus prevotii; experiment: Antimicrobial activity against Anaerococcus prevotii after 48 hrs by agar dilution method; format: functional; outline: as §3
# [15] = system: Clostridioides difficile; experiment: Antimicrobial activity against Clostridium difficile assessed as percent susceptible isolates after 48 hrs by agar dilution method; format: functional
# [16] = system: Schaalia meyeri; experiment: Antimicrobial activity against Actinomyces meyeri after 48 hrs by agar dilution method; format: functional; outline: as §3
# [17] = system: Peptostreptococcus anaerobius; experiment: Antimicrobial activity against Peptostreptococcus anaerobius assessed as percent susceptible isolates after 48 hrs by agar dilution method; format: functional; outline: as §1
# [18] = system: Peptostreptococcus anaerobius; experiment: Antimicrobial activity against Peptostreptococcus anaerobius after 48 hrs by agar dilution method; format: functional; outline: as §2
# [19] = system: Eubacterium sp.; experiment: Antimicrobial activity against Eubacterium sp. assessed as percent susceptible isolates after 48 hrs by agar dilution method; format: functional; outline: as §2
# [20] = system: Clostridioides difficile; experiment: Antimicrobial activity against Clostridium difficile after 48 hrs by agar dilution method; format: functional
# [21] = system: Bifidobacterium sp.; experiment: Antimicrobial activity against Bifidobacterium sp. assessed as percent resistant isolates after 48 hrs by agar dilution method; format: functional; outline: as §1
# [22] = system: Anaerococcus prevotii; experiment: Antimicrobial activity against Anaerococcus prevotii assessed as percent susceptible isolates after 48 hrs by agar dilution method; format: functional
# [23] = system: Anaerococcus prevotii; experiment: Antimicrobial activity against Anaerococcus prevotii assessed as percent resistant isolates after 48 hrs by agar dilution method; format: functional; outline: as §1
# [24] = system: Bifidobacterium adolescentis; experiment: Antimicrobial activity against Bifidobacterium adolescentis after 48 hrs by agar dilution method; format: functional; outline: as §3
# [25] = system: Phocaeicola vulgatus; experiment: Antimicrobial activity against Bacteroides vulgatus assessed as percent resistant isolates after 48 hrs by agar dilution method; format: functional; outline: as §1
# [26] = system: Prevotella buccae; experiment: Antimicrobial activity against Prevotella buccae assessed as percent susceptible isolates after 48 hrs by agar dilution method; format: functional, Segatella buccae; outline: as §2
# [27] = system: Fusobacterium mortiferum; experiment: Antimicrobial activity against Fusobacterium mortiferum after 48 hrs by agar dilution method; format: functional; outline: as §2
# [28] = system: Clostridioides difficile; experiment: Antimicrobial activity against Clostridium difficile assessed as percent resistant isolates after 48 hrs by agar dilution method; format: functional
# [29] = system: Bacteroides ovatus; experiment: Antimicrobial activity against Bacteroides ovatus after 48 hrs by agar dilution method; format: functional; outline: as §3
# [30] = system: Eubacterium sp.; experiment: Antimicrobial activity against Eubacterium sp. assessed as percent resistant isolates after 48 hrs by agar dilution method; format: functional; outline: as §1
# [31] = system: Peptoniphilus asaccharolyticus; experiment: Antimicrobial activity against Peptoniphilus asaccharolyticus assessed as percent resistant isolates after 48 hrs by agar dilution method; format: functional; outline: as §1
# [32] = system: Bifidobacterium sp.; experiment: Antimicrobial activity against Bifidobacterium sp. after 48 hrs by agar dilution method; format: functional; outline: as §3
# [33] = system: Clostridium perfringens; experiment: Antimicrobial activity against Clostridium perfringens assessed as percent susceptible isolates after 48 hrs by agar dilution method; format: functional
# [34] = system: Eubacterium sp.; experiment: Antimicrobial activity against Eubacterium sp. after 48 hrs by agar dilution method; format: functional; outline: as §2
# [35] = system: Schaalia odontolytica; experiment: Antimicrobial activity against Actinomyces odontolyticus assessed as percent resistant isolates after 48 hrs by agar dilution method; format: functional; outline: as §1
# [36] = system: Prevotella bivia; experiment: Antimicrobial activity against Prevotella bivia assessed as percent resistant isolates after 48 hrs by agar dilution method; format: functional; outline: as §1
# [37] = system: Actinomyces israelii; experiment: Antimicrobial activity against Actinomyces israelii assessed as percent susceptible isolates after 48 hrs by agar dilution method; format: functional
# [38] = system: Phocaeicola vulgatus; experiment: Antimicrobial activity against Bacteroides vulgatus assessed as percent susceptible isolates after 48 hrs by agar dilution method; format: functional
# [39] = system: Bacteroides fragilis; experiment: Antimicrobial activity against Bacteroides fragilis assessed as percent susceptible isolates after 48 hrs by agar dilution method; format: functional
# [40] = system: Bacteroides fragilis; experiment: Antimicrobial activity against Bacteroides fragilis assessed as percent resistant isolates after 48 hrs by agar dilution method; format: functional; outline: as §1
# [41] = system: Eggerthella lenta; experiment: Antimicrobial activity against Eubacterium lentum assessed as percent susceptible isolates after 48 hrs by agar dilution method; format: functional; outline: as §2
# [42] = system: Peptoniphilus asaccharolyticus; experiment: Antimicrobial activity against Peptoniphilus asaccharolyticus assessed as percent susceptible isolates after 48 hrs by agar dilution method; format: functional; outline: as §2
# [43] = system: Prevotella intermedia; experiment: Antimicrobial activity against Prevotella intermedia after 48 hrs by agar dilution method; format: functional; outline: as §2
# [44] = system: Bacteroides ovatus; experiment: Antimicrobial activity against Bacteroides ovatus assessed as percent resistant isolates after 48 hrs by agar dilution method; format: functional; outline: as §1
# [45] = system: Hoylesella oralis; experiment: Antimicrobial activity against Prevotella oralis assessed as percent susceptible isolates after 48 hrs by agar dilution method; format: functional
# Outline: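 CLSI agar dilution MIC testing of clinical isolates. 10^5 CFU spotted by replicator, plates incubated 48 h at 37°C in an anaerobic chamber. Susceptibility rates derived from the MICs.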
# [46] = system: Parvimonas micra; experiment: Antimicrobial activity against Peptostreptococcus micros assessed as percent susceptible isolates after 48 hrs by agar dilution method; format: functional; outline: as §1
# [47] = system: Actinomyces naeslundii; experiment: Antimicrobial activity against Actinomyces naeslundii after 48 hrs by agar dilution method; format: functional; outline: as §3
# [48] = system: Fusobacterium necrogenes; experiment: Antimicrobial activity against Fusobacterium necrogenes after 48 hrs by agar dilution method; format: functional; outline: as §2
smiles,measurement,setting,value
CO[C@@]1(NC(=O)Cc2cccs2)C(=O)N2C(C(=O)O)=C(COC(N)=O)CS[C@@H]21 [CEFOXITIN],Activity,[1],7%
same,MIC50,[2],0.5 mg/L
same,MIC90,[2],1 mg/L
same,Activity,[3],25%
same,MIC,[4],0.06 mg/L
same,MIC50,[5],32 mg/L
same,MIC90,[5],32 mg/L
same,Activity,[6],92%
same,Activity,[7],25%
same,MIC,[8],0.06 mg/L
same,Activity,[9],0%
same,Activity,[10],0%
same,MIC50,[11],2 mg/L
same,MIC90,[11],16 mg/L
same,Activity,[12],0%
same,MIC50,[13],16 mg/L
same,MIC90,[13],32 mg/L
same,MIC50,[14],0.5 mg/L
same,MIC90,[14],1 mg/L
same,Activity,[15],0%
same,MIC50,[16],2 mg/L
same,MIC90,[16],16 mg/L
same,Activity,[17],100%
same,MIC50,[18],1 mg/L
same,MIC90,[18],16 mg/L
same,Activity,[19],92%
same,MIC,[20],64 mg/L
same,MIC50,[20],64 mg/L
same,MIC90,[20],> 128 mg/L
same,Activity,[21],0%
same,Activity,[22],100%
same,Activity,[23],0%
same,MIC50,[24],2 mg/L
same,MIC90,[24],16 mg/L
same,Activity,[25],7%
same,Activity,[26],89%
same,MIC,[27],0.06 mg/L
same,Activity,[28],100%
same,MIC50,[29],32 mg/L
same,MIC90,[29],32 mg/L
same,Activity,[30],0%
same,Activity,[31],0%
same,MIC50,[32],2 mg/L
same,MIC90,[32],16 mg/L
same,Activity,[33],100%
same,MIC50,[34],2 mg/L
same,MIC90,[34],16 mg/L
same,Activity,[35],0%
same,Activity,[36],0%
same,Activity,[37],92%
same,Activity,[38],25%
same,Activity,[39],79%
same,Activity,[40],5%
same,Activity,[41],92%
same,Activity,[42],100%
same,MIC50,[43],2 mg/L
same,MIC90,[43],4 mg/L
same,Activity,[44],7%
same,Activity,[45],89%
same,Activity,[46],0%
same,MIC50,[47],2 mg/L
same,MIC90,[47],16 mg/L
same,MIC,[48],0.06 mg/L
